Yeast growth inh: chemicals that inhibit yeast BB579 growth in restrictive medium (lifespan-shortening candidates); S. cerevisiae BB579 growth, OD615, 48 h; inhibition, % at 10 µM; 140,000 compounds, 0.51% hits;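 active = inhibition above a set limit, 3 SD over the mean compound inhibition, cut at about 44% in these data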
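Assay system: S. cerevisiae DeaD strain BB579 yeast. Medium: CSMM-D restrictive synthetic medium containing dextrose (glucose). Times: 4 h cell preincubation, 48 h compound exposure, 30 °C humidified. Signal: OD615 turbidity measurement. Benchmarks: positive control amphotericin B 10 µg/mL.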
RAM network inh: inhibitors of the yeast RAM network; S. cerevisiae dse1pr::URA3 reporter, 5-FOA growth OD615, 2 d; analog-sensitive cbk1-as2 kinase mutant strain; inhibition, % at 50 µM; 190,000 compounds, 1.8% hits;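 active = inhibition above a set limit, 3 SD over mean compound inhibition, cut at about 8.4% in these data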;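 also: 0% = DMSO-only wells with no growth and 100% = 10 µM 1-NA-PP1 full growth; inhibition rescues growth on 5-FOA so higher OD means more RAM inhibition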
WT yeast gro inh: growth inhibition of WT yeast, mitochondrial fusion screen; mitochondrial fusion phenotypic screen, WT strain; inhibition, % at 10 µM; 190,000 compounds, 2.1% hits; AID 1362; in the data active = inhibition above about 58%; tested in S. cerevisiae
Yeast lifespan up: yeast lifespan extension; 130,000 compounds, 0.68% hits; S. cerevisiae growth with nicotinamide, OD615; deaD strain in restrictive glucose medium; inhibition of the nicotinamide effect, % at 10 µM; AID 775;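 active = inhibition above a set limit, placed 3 SD over the median of all compounds, cut at about 26% in these data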;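 also: 0% = nicotinamide-treated wells and 100% = cells grown without nicotinamide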
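System: DeaD-strain S. cerevisiae / Buffer or medium: CSMM-D, restrictive glucose (dextrose) synthetic minimal medium / Probe or stimulus: nicotinamide, 1.5 mM, co-present with compound / Compound: one concentration, 10 µM, DMSO 0.25% / Incubation: 48 h compound exposure at 30 °C, humidified / Technique: optical density (absorbance) at 615 nm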
Active calls of the source: *; x = no result given. Hits are enriched below; roughly 4.3% of the tested compounds scored in any of these assays.

SMILES	Yeast growth inh	RAM network inh	WT yeast gro inh	Yeast lifespan up
O=C(CSc1nnc(-c2ccncc2)n1Cc1ccccc1)NC1CCCc2ccccc21 (centres undefined)	-24.4	-0.5	-0.6	-2.2
CC(Cc1cccs1)NC(=S)Nc1ccc(Cl)cc1 (centres undefined)	-31.5	-0.1	67.2*	-4.3
CN(CC(=O)Nc1ccccc1Sc1ccccc1)C1CCCCC1	x	0.6	76.4*	x
C=CCN1C(=O)SC(Cc2cccc(OC)c2O)C1=O (centres undefined)	x	1.7	-8.2	x
Cc1ccc(NC(=O)C2C(=O)N(C)c3ccccc32)cc1 (centres undefined)	-23.0	0.3	-0.3	27.9*
COc1cc(/C=N/NC(=O)c2ccncc2)ccc1OC(=O)c1ccc([N+](=O)[O-])cc1	-9.8	3.5	7.5	44.0*
COC(=O)C1=C(CSc2nc3ccccc3o2)NC(=O)NC1c1cc(C)ccc1C (centres undefined)	-48.5	3.7	75.4*	0.0
CN(C)/C=C/C(=O)c1ccc(Cl)c([N+](=O)[O-])c1	x	6.2	-0.3	x
CCOC(=O)C(C)(C)N(Cc1ccc(Cl)cc1)S(=O)(=O)c1ccc(Cl)c([N+](=O)[O-])c1	-48.5	9.4*	20.2	8.2
CN1CCN(C(=O)C2=C[C@@H](c3coc4ccccc4c3=O)C[C@@H](OCCCCO)O2)CC1	x	0.5	5.6	x
CC(=O)N1CCN(C(=O)COc2ccccc2C(=O)Nc2ccccc2)CC1	x	1.6	5.6	x
CCOC(=O)c1cccc(NC(=O)C2CCN(S(=O)(=O)c3cccs3)CC2)c1	-53.7	3.2	20.7	-5.6
CC(=O)Nc1ccc(OC(F)(F)C(F)F)c(NC(C)=O)c1	-81.6	0.2	12.3	8.7
COC(=O)c1sc2ncn(-n3c(C)ccc3C)c(=O)c2c1C	-73.2	1.4	2.5	84.6*
COc1ccc(N2CCN(C(c3nnnn3CCc3ccccc3)C(C)C)CC2)cc1 (centres undefined)	-53.6	-0.6	6.2	-11.7
C=CCn1c(COc2ccccc2-c2ccccc2)nnc1SCC(=O)NC(=O)NCc1ccco1	-51.1	2.0	94.6*	-5.9
O=c1[nH]ncc(N2CCN(C(c3ccccc3)c3ccccc3)CC2)c1Cl	-13.1	1.6	68.5*	2.9
COc1cc2c(cc1NC(=O)C(C)NCc1ccccc1)oc1ccccc12 (centres undefined)	-17.3	0.5	67.5*	-8.0
Cc1ccc(NC(=O)C(Nc2ccccc2)c2ccccc2)cc1 (centres undefined)	-47.9	2.8	25.6	-2.9
O=C1COc2ccc(S(=O)(=O)Nc3ccc4c(c3)OCO4)cc2N1	x	-0.8	13.8	x
COc1ccc(-n2c(SCC3OCCO3)nc3c(sc(=S)n3-c3ccccc3)c2=O)cc1OC	x	8.6*	3.7	x
COc1cccc(CNC(=O)C(C(=O)NCc2cccc(OC)c2)c2ncc(C(F)(F)F)cc2Cl)c1	x	2.2	-13.4	x
CCOc1cccc(OCCCNCCCOC)c1	-19.7	0.7	60.4*	-7.0
COc1ccc(CCNC(=O)COC(=O)c2ccc(N3CCCC3=O)cc2)cc1	x	-0.4	-8.0	x
O=C(On1c(-c2ccccc2)nc2ccccc2c1=O)c1ccco1	-28.4	-0.8	26.6	-35.0
SMILES	Yeast growth inh	RAM network inh	WT yeast gro inh	Yeast lifespan up
CN1CCN(CCCN2c3ccccc3Sc3ccc(Cl)cc32)CC1	-46.8	0.0	93.9*	-4.0
O=C(Nc1ccc(N2CCCCC2)cc1)c1ccccn1	x	-0.4	60.6*	x
C/C(=N/NC(=O)c1ccccc1)C1=C(O)CC(C)(C)CC1=O	x	-1.1	2.1	x
CCc1ccc2[nH]c3nc(SCc4nnc(-c5ccc(C)cc5)o4)nnc3c2c1	-4.7	3.2	-14.9	x
CCOC(=O)c1c(NC(=O)C(C)Sc2cccc[n+]2[O-])sc2c1CCN(Cc1ccccc1)C2 (centres undefined)	91.0*	-0.2	20.2	4.8
COc1ccc(/C=N/NC(=O)c2ccn[nH]2)cc1COc1ccc(Cl)cc1Cl	-29.4	2.1	72.7*	-10.5
CCCOc1ccc(C2NC(=S)NC(c3ccccc3)=C2C(=O)Nc2ccc(C)cc2)cc1OC (centres undefined)	-10.8	1.0	14.0	-3.1
COc1ccc(CCNC(=O)c2cccnc2SC)cc1	x	2.1	-2.1	x
CN(C)c1ccc(C=NCC2COc3ccccc3O2)cc1 (centres undefined)	x	1.6	-3.5	x
O=C1c2ccccc2CCC12N=NCC2c1ccc(Cl)cc1 (centres undefined)	-32.6	1.9	6.0	-14.4
O=S(=O)(/C=C/c1ccccc1)N1CCN(c2cccc(Cl)c2)CC1	-66.6	1.0	6.0	-3.0
CC(OC(=O)c1cc(-c2cccnc2)nc2ccccc12)C(=O)Nc1ccc2ccccc2c1 (centres undefined)	-42.2	5.2	13.5	-1.6

Source: PubChem
